Data: ChEMBL document CHEMBL2062435, “Synthesis and in vitro antibacterial activity of gemifloxacin derivatives containing a substituted benzyloxime moiety” (2012)

Experiments:
Assay type in all cases: functional
[1] = tested on: Staphylococcus aureus; test: Antimicrobial activity against Staphylococcus aureus ATCC […] after 18-24 hrs by two-fold serial dilution method
Summary of the method: (§1)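 Agar-medium twofold serial dilution against Gram-positive and Gram-negative strains; MIC taken as the lowest compound concentration giving complete inhibition of bacterial growth after incubation at 35 °C for 18-24 h.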

[2] = tested on: Staphylococcus aureus; test: Antimicrobial activity against extended spectrum beta-lactamases-producing methicillin-resistant Staphylococcus aureus 10-11 after 18-24 hrs by two-fold serial dilution method
Summary of the method: (§2)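 Agar twofold serial dilution MIC against clinical isolates. MIC was taken as the lowest concentration giving complete inhibition of bacterial growth after incubation at 35 °C for 18-24 h.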

[3] = tested on: Staphylococcus aureus; test: Antimicrobial activity against extended spectrum beta-lactamases-producing methicillin-resistant Staphylococcus aureus 10-15 after 18-24 hrs by two-fold serial dilution method; summary of the method: as §2
[4] = tested on: Staphylococcus aureus; test: Antimicrobial activity against extended spectrum beta-lactamases-producing methicillin-sensitive Staphylococcus aureus 10-13 after 18-24 hrs by two-fold serial dilution method; summary of the method: as §1
[5] = tested on: Staphylococcus aureus; test: Antimicrobial activity against extended spectrum beta-lactamases-producing methicillin-sensitive Staphylococcus aureus 10-14 after 18-24 hrs by two-fold serial dilution method; summary of the method: as §1
[6] = tested on: Staphylococcus epidermidis; test: Antimicrobial activity against extended spectrum beta-lactamases-producing methicillin-resistant Staphylococcus epidermidis 10-10 after 18-24 hrs by two-fold serial dilution method; summary of the method: as §2
[7] = tested on: Staphylococcus epidermidis; test: Antimicrobial activity against extended spectrum beta-lactamases-producing methicillin-resistant Staphylococcus epidermidis 10-13 after 18-24 hrs by two-fold serial dilution method; summary of the method: as §2
[8] = tested on: Staphylococcus epidermidis; test: Antimicrobial activity against extended spectrum beta-lactamases-producing methicillin-sensitive Staphylococcus epidermidis 10-11 after 18-24 hrs by two-fold serial dilution method; summary of the method: as §1
[9] = tested on: Staphylococcus epidermidis; test: Antimicrobial activity against extended spectrum beta-lactamases-producing methicillin-sensitive Staphylococcus epidermidis 10-13 after 18-24 hrs by two-fold serial dilution method; summary of the method: as §1
[10] = tested on: Staphylococcus epidermidis; test: Antimicrobial activity against extended spectrum beta-lactamases-producing methicillin-sensitive Staphylococcus epidermidis 10-15 after 18-24 hrs by two-fold serial dilution method; summary of the method: as §1
[11] = tested on: Enterococcus faecalis; test: Antimicrobial activity against Enterococcus faecalis 10-5 after 18-24 hrs by two-fold serial dilution method; summary of the method: as §1
[12] = tested on: Enterococcus faecalis; test: Antimicrobial activity against Enterococcus faecalis 10-6 after 18-24 hrs by two-fold serial dilution method; summary of the method: as §1
[13] = tested on: Enterococcus faecalis; test: Antimicrobial activity against Enterococcus faecalis 10-7 after 18-24 hrs by two-fold serial dilution method; summary of the method: as §1
[14] = tested on: Enterococcus faecium; test: Antimicrobial activity against Enterococcus faecium 10-5 after 18-24 hrs by two-fold serial dilution method; summary of the method: as §1
[15] = tested on: Enterococcus faecium; test: Antimicrobial activity against Enterococcus faecium 10-9 after 18-24 hrs by two-fold serial dilution method; summary of the method: as §1
[16] = tested on: Streptococcus pneumoniae; test: Antimicrobial activity against extended spectrum beta-lactamases-producing Streptococcus pneumoniae 10-1 after 18-24 hrs by two-fold serial dilution method; summary of the method: as §1
[17] = tested on: Streptococcus pneumoniae; test: Antimicrobial activity against extended spectrum beta-lactamases-producing Streptococcus pneumoniae 10-4 after 18-24 hrs by two-fold serial dilution method; summary of the method: as §1
[18] = tested on: Escherichia coli; test: Antimicrobial activity against Escherichia coli ATCC 25922 after 18-24 hrs by two-fold serial dilution method; summary of the method: as §1
[19] = tested on: Escherichia coli; test: Antimicrobial activity against Escherichia coli 10-1 after 18-24 hrs by two-fold serial dilution method; summary of the method: as §1
[20] = tested on: Escherichia coli; test: Antimicrobial activity against Escherichia coli 10-2 after 18-24 hrs by two-fold serial dilution method; summary of the method: as §1
[21] = tested on: Escherichia coli; test: Antimicrobial activity against extended spectrum beta-lactamases-producing Escherichia coli 10-2 after 18-24 hrs by two-fold serial dilution method; summary of the method: as §1
[22] = tested on: Escherichia coli; test: Antimicrobial activity against Escherichia coli 10-3 after 18-24 hrs by two-fold serial dilution method; summary of the method: as §1
[23] = tested on: Escherichia coli; test: Antimicrobial activity against extended spectrum beta-lactamases-producing Escherichia coli 10-3 after 18-24 hrs by two-fold serial dilution method; summary of the method: as §1
[24] = tested on: Escherichia coli; test: Antimicrobial activity against extended spectrum beta-lactamases-producing Escherichia coli 10-4 after 18-24 hrs by two-fold serial dilution method; summary of the method: as §1
[25] = tested on: Klebsiella pneumoniae; test: Antimicrobial activity against extended spectrum beta-lactamases-producing Klebsiella pneumoniae 10-1 after 18-24 hrs by two-fold serial dilution method; summary of the method: as §1
[26] = tested on: Klebsiella pneumoniae; test: Antimicrobial activity against Klebsiella pneumoniae 10-2 after 18-24 hrs by two-fold serial dilution method; summary of the method: as §1
[27] = tested on: Klebsiella pneumoniae; test: Antimicrobial activity against extended spectrum beta-lactamases-producing Klebsiella pneumoniae 10-2 after 18-24 hrs by two-fold serial dilution method; summary of the method: as §1
[28] = tested on: Klebsiella pneumoniae; test: Antimicrobial activity against Klebsiella pneumoniae 10-3 after 18-24 hrs by two-fold serial dilution method; summary of the method: as §1
[29] = tested on: Klebsiella pneumoniae; test: Antimicrobial activity against extended spectrum beta-lactamases-producing Klebsiella pneumoniae 10-3 after 18-24 hrs by two-fold serial dilution method; summary of the method: as §1
[30] = tested on: Klebsiella pneumoniae; test: Antimicrobial activity against Klebsiella pneumoniae 10-4 after 18-24 hrs by two-fold serial dilution method; summary of the method: as §1
[31] = tested on: Pseudomonas aeruginosa; test: Antimicrobial activity against Pseudomonas aeruginosa 10-12 after 18-24 hrs by two-fold serial dilution method; summary of the method: as §1
[32] = tested on: Pseudomonas aeruginosa; test: Antimicrobial activity against extended spectrum beta-lactamases-producing Pseudomonas aeruginosa 10-5 after 18-24 hrs by two-fold serial dilution method; summary of the method: as §1
[33] = tested on: Pseudomonas aeruginosa; test: Antimicrobial activity against extended spectrum beta-lactamases-producing Pseudomonas aeruginosa 10-9 after 18-24 hrs by two-fold serial dilution method; summary of the method: as §1
[34] = tested on: Pseudomonas aeruginosa; test: Antimicrobial activity against extended spectrum beta-lactamases-producing Pseudomonas aeruginosa 10-15 after 18-24 hrs by two-fold serial dilution method; summary of the method: as §1
[35] = tested on: Pseudomonas aeruginosa; test: Antimicrobial activity against extended spectrum beta-lactamases-producing Pseudomonas aeruginosa 10-18 after 18-24 hrs by two-fold serial dilution method; summary of the method: as §1
[36] = tested on: Pseudomonas aeruginosa; test: Antimicrobial activity against extended spectrum beta-lactamases-producing Pseudomonas aeruginosa 10-20 after 18-24 hrs by two-fold serial dilution method; summary of the method: as §1

| Structure (SMILES) | MIC [1] | MIC [2] | MIC [3] | MIC [4] | MIC [5] | MIC [6] | MIC [7] | MIC [8] | MIC [9] | MIC [10] | MIC [11] | MIC [12] | MIC [13] | MIC [14] | MIC [15] | MIC [16] | MIC [17] | MIC [18] | MIC [19] | MIC [20] | further results |
| --- | --- | --- | --- | --- | --- | --- | --- | --- | --- | --- | --- | --- | --- | --- | --- | --- | --- | --- | --- | --- | --- |
| COc1cc(F)c(CO/N=C2\CN(c3nc4c(cc3F)c(=O)c(C(=O)O)cn4C3CC3)CC2CN)cc1OC.CS(=O)(=O)O (racemic) | 0.03 µg/mL | 1 µg/mL | 0.125 µg/mL | 0.03 µg/mL | 0.03 µg/mL | 0.5 µg/mL | 0.25 µg/mL | 1 µg/mL | 0.03 µg/mL | 2 µg/mL | 0.25 µg/mL | 2 µg/mL | 1 µg/mL | 4 µg/mL | 8 µg/mL | 0.25 µg/mL | 0.03 µg/mL | 0.125 µg/mL | > 128 µg/mL | > 128 µg/mL | MIC [21]: > 128 µg/mL; MIC [22]: > 128 µg/mL; MIC [23]: > 128 µg/mL; MIC [24]: > 128 µg/mL; MIC [25]: > 128 µg/mL; MIC [26]: > 128 µg/mL; MIC [27]: > 128 µg/mL; MIC [28]: > 128 µg/mL; MIC [29]: > 128 µg/mL; MIC [30]: > 128 µg/mL; MIC [31]: > 128 µg/mL; MIC [32]: > 128 µg/mL; MIC [33]: > 128 µg/mL; MIC [34]: > 128 µg/mL; MIC [35]: > 128 µg/mL; MIC [36]: > 128 µg/mL |
| CS(=O)(=O)O.NCC1CN(c2nc3c(cc2F)c(=O)c(C(=O)O)cn3C2CC2)C/C1=N\OCc1ccccc1 (racemic) | < 0.008 µg/mL | 4 µg/mL | 0.5 µg/mL | 0.015 µg/mL | 0.03 µg/mL | 1 µg/mL | 1 µg/mL | 1 µg/mL | 0.06 µg/mL | 8 µg/mL | 1 µg/mL | 4 µg/mL | 2 µg/mL | 4 µg/mL | 8 µg/mL | 0.25 µg/mL | 0.06 µg/mL | 0.03 µg/mL | 16 µg/mL | 4 µg/mL | MIC [21]: 32 µg/mL; MIC [22]: 8 µg/mL; MIC [23]: 32 µg/mL; MIC [24]: 4 µg/mL; MIC [25]: 32 µg/mL; MIC [26]: 32 µg/mL; MIC [27]: 64 µg/mL; MIC [28]: 2 µg/mL; MIC [29]: 32 µg/mL; MIC [30]: 128 µg/mL; MIC [31]: 4 µg/mL; MIC [32]: 8 µg/mL; MIC [33]: 2 µg/mL; MIC [34]: 4 µg/mL; MIC [35]: 1 µg/mL; MIC [36]: 2 µg/mL |
| COc1cc(CO/N=C2\CN(c3nc4c(cc3F)c(=O)c(C(=O)O)cn4C3CC3)CC2CN)ccc1OC(F)F.CS(=O)(=O)O (racemic) | 0.008 µg/mL | 2 µg/mL | 0.5 µg/mL | 0.06 µg/mL | 0.03 µg/mL | 2 µg/mL | 4 µg/mL | 0.25 µg/mL | 8 µg/mL | 4 µg/mL | 2 µg/mL | 8 µg/mL | 4 µg/mL | 8 µg/mL | 16 µg/mL | 0.25 µg/mL | 2 µg/mL | 0.06 µg/mL | > 128 µg/mL | 16 µg/mL | MIC [21]: > 128 µg/mL; MIC [22]: 16 µg/mL; MIC [23]: > 128 µg/mL; MIC [24]: 8 µg/mL; MIC [25]: > 128 µg/mL; MIC [26]: > 128 µg/mL; MIC [27]: > 128 µg/mL; MIC [28]: 8 µg/mL; MIC [29]: > 128 µg/mL; MIC [30]: > 128 µg/mL; MIC [31]: 8 µg/mL; MIC [32]: 8 µg/mL; MIC [33]: 8 µg/mL; MIC [34]: 32 µg/mL; MIC [35]: 16 µg/mL; MIC [36]: 8 µg/mL |
